Results from ChEMBL document CHEMBL1938233, “2-Oxo-N-aryl-1,2,3,4-tetrahydroquinoline-6-sulfonamides as activators of the tumor cell specific M2 isoform of pyruvate kinase” (Bioorg Med Chem Lett, 2011).
pEC50: −log10 of the molar value. Calls of active or inactive are those of the source. The calls are words filed in the database; no cut-off is given here.

Columns and labels:
Pyruvate kinase PKM [1] = target: T1, Pyruvate kinase PKM (Homo sapiens, UniProt P14618); assay: Activation of human PKM2 assessed as ATP product formation at 57 µM after 1 hr by luminescent pyruvate kinase-luciferase coupled assay
Target sequence in this assay (P14618 2-531 limits assumed): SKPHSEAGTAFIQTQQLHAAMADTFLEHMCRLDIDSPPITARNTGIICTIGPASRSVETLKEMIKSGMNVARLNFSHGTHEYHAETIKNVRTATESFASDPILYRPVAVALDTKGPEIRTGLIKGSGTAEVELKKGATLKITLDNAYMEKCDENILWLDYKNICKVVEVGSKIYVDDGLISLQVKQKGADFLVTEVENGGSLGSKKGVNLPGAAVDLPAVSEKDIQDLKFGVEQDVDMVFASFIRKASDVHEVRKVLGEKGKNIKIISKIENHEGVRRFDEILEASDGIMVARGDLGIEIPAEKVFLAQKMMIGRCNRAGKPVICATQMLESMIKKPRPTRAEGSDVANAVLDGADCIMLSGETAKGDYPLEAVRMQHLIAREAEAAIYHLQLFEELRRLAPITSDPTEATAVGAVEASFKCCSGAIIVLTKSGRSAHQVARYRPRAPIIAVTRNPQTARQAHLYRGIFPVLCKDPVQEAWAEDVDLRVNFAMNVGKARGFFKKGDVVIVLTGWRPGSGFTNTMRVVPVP

Pyruvate kinase PKM [2] = target: T1, Pyruvate kinase PKM; assay: Activation of human PKM2 assessed as ATP product formation at 57 uM after 1 hr by luminescent pyruvate-kinase luciferase coupled assay
Outline: (§1)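 Luminescent pyruvate kinase–luciferase coupled assay. AC50 is the mean of three separate experiments. Maximum response is % activation at 57 μM compound, normalized as described in the supporting information.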
Target sequence in this assay (P14618 2-531 limits assumed): as above

Liver microsomes = assay: Half life in human liver microsomes at 2 uM after 2 mins by LC/MS/MS analysis; type: ADME, Microsome
[3] = target: Pyruvate kinase PKLR (Homo sapiens) (UniProt P30613); assay: Activation of PKLR assessed as ATP product formation at 57.5 uM after 1 hr by luminescent pyruvate kinase-luciferase coupled assay
Pyruvate kinase PKLR (Homo sapiens), sequence (P30613 whole entry, looked up): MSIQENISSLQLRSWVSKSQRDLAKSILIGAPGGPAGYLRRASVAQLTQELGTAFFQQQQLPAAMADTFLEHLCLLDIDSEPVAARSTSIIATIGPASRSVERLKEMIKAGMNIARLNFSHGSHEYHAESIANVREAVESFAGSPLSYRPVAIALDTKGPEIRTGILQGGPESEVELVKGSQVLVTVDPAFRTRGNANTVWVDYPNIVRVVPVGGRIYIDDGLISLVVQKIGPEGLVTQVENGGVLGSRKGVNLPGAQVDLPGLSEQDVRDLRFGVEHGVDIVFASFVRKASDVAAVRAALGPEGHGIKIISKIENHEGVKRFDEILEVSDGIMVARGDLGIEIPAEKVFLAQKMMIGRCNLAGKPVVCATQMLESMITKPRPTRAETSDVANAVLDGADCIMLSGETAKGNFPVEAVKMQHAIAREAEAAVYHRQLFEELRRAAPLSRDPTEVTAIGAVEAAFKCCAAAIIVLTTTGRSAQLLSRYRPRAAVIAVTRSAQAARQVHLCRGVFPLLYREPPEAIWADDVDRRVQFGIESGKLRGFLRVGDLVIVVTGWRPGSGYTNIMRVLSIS

[4] = Apparent permeability from apical to basolateral side of human Caco2 cells at pH 7.4 after 2 hrs by LC/MS/MS analysis; type: ADME, cell-based; conditions: Caco-2, pH 7.4
Liver = assay: Half life in mouse liver microsomes at 2 uM after 2 mins by LC/MS/MS analysis; type: ADME, Microsome
Pyruvate kinase PKM [5] = target: T1, Pyruvate kinase PKM; assay: Activation of human PKM2 assessed as effect on Km of ADP at 10 uM by after 6 mins by fluorescent pyruvate kinase-lactate dehydrogenase coupled assay
Outline: (§2)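 PK–LDH coupled kinetic assay run at about 22 °C with 10 nM PKM2, 200 mM KCl and 15 mM MgCl2. Either ADP or PEP was held at 4.0 mM while the other substrate was varied. Initial velocity (pmol/min) was measured with and without compound at 10 μM.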
Target sequence in this assay (P14618 2-531 limits assumed): as the sequence (P14618 2-531 limits assumed) above

Pyruvate kinase PKM [6] = target: T1, Pyruvate kinase PKM; assay: Activation of human PKM2 assessed as reduction in Km for PEP at 10 uM by after 6 mins by fluorescent pyruvate kinase-lactate dehydrogenase coupled assay
Outline: as §2
Target sequence in this assay (P14618 2-531 limits assumed): as above

[7] = Apparent permeability from basolateral to apical side of human Caco2 cells at pH 7.4 after 2 hrs by LC/MS/MS analysis; type: ADME, cell-based; conditions: Caco-2, pH 7.4
Caco-2 = assay: Efflux ratio of permeability from basolateral to apical side over apical to basolateral side in human Caco2 cells at pH 7.4 after 2 hrs by LC/MS/MS analysis; conditions: caco-2, pH 7.4, 2 h
Pyruvate kinase PKM [8] = target: T1, Pyruvate kinase PKM; assay: Activation of human PKM2 assessed as ATP product formation after 1 hr by luminescent pyruvate kinase-luciferase coupled assay
Outline: as §1

[9] = Aqueous kinetic solubility of the compound in PBS buffer; type: physicochemical

Cc1ccc(NS(=O)(=O)c2cc3c(cc2/C=C/c2ccccc2)NC(=O)CO3)cc1C
Emax (Pyruvate kinase PKM [1]): inactive

O=C1CCc2cc(S(=O)(=O)Nc3ccc4ncccc4c3)ccc2N1
Emax (Pyruvate kinase PKM [2]): inactive

Cc1ccccc1NS(=O)(=O)c1ccc2c(c1)CCC(=O)N2
Emax (Pyruvate kinase PKM [2]): 94%

O=C1CCc2cc(S(=O)(=O)Nc3ccc(F)c(Cl)c3)c(F)cc2N1
t1/2 (Liver microsomes): 4.62 h | Activity [3]: < 25% | Papp A→B at 2 h [4]: 9.38 ×10⁻⁶ cm/s | t1/2 (Liver): 1.958 h | Activity (Pyruvate kinase PKM [5]): inactive | Activity (Pyruvate kinase PKM [6]): Active | Papp B→A at 2 h [7]: 7.91 ×10⁻⁶ cm/s | Ratio (Caco-2): 0.84 | pEC50 (Pyruvate kinase PKM [8]): 7.05 | Emax (Pyruvate kinase PKM [1]): 88%

Cc1ccc(NS(=O)(=O)c2cc3c(cc2C)NC(=O)CO3)cc1C
Emax (Pyruvate kinase PKM [1]): 111%

Cc1cccc(NS(=O)(=O)c2ccc3c(c2)CCC(=O)N3)c1
Emax (Pyruvate kinase PKM [2]): 101% | pEC50 (Pyruvate kinase PKM [8]): 6.60

Cc1cc(NS(=O)(=O)c2ccc3c(c2)CCC(=O)N3)ccc1Cl
Emax (Pyruvate kinase PKM [2]): 121%

Cc1ccc(NS(=O)(=O)c2cc3c(cc2N[C@@H](C)CO)NC(=O)CC3)cc1C
pEC50 (Pyruvate kinase PKM [8]): 6.77 | Emax (Pyruvate kinase PKM [1]): 116%

O=C1CCc2cc(S(=O)(=O)Nc3cccc(-c4ccccc4)c3)ccc2N1
Emax (Pyruvate kinase PKM [2]): inactive

Cc1ccc(NS(=O)(=O)c2cc3c(cc2Br)CCC(=O)N3)cc1C
pEC50 (Pyruvate kinase PKM [8]): 5.18 | Emax (Pyruvate kinase PKM [1]): 52%

Cc1ccc(NS(=O)(=O)c2cc3c(cc2N2CCC(N(C)C)C2)NC(=O)CC3)cc1C (racemic)
Emax (Pyruvate kinase PKM [1]): inactive

Cc1ccc(NS(=O)(=O)c2cccc(Cl)c2)cc1C
Emax (Pyruvate kinase PKM [1]): 71%

Cc1ccc(NS(=O)(=O)c2ccc3c(c2)oc(=O)n3C)cc1C
Emax (Pyruvate kinase PKM [1]): 95%

Cc1ccc(NS(=O)(=O)c2cc3c(cc2N2CCCCC2)NC(=O)CC3)cc1C
Emax (Pyruvate kinase PKM [1]): 47%

Cc1ccc(NS(=O)(=O)c2ccc(N3CCCC3=O)cc2)cc1C
Emax (Pyruvate kinase PKM [1]): 60%

Cc1ccc(NS(=O)(=O)c2cc3c(cc2F)NC(=O)CC3)cc1C
t1/2 (Liver microsomes): 0.275 h | t1/2 (Liver): 0.572 h | Emax (Pyruvate kinase PKM [1]): 101%

Cc1ccc(NS(=O)(=O)c2ccc3c(c2)CCC(=O)N3)cc1
Emax (Pyruvate kinase PKM [2]): 102%

O=C1CCc2cc(S(=O)(=O)Nc3ccc(F)c(Cl)c3)ccc2N1
Emax (Pyruvate kinase PKM [2]): 123% | pEC50 (Pyruvate kinase PKM [8]): 6.54

CC(=O)N1CCCc2cc(S(=O)(=O)Nc3ccc(C)c(C)c3)ccc21
Emax (Pyruvate kinase PKM [1]): 76%

COc1cccc(Cn2ncc3c4sc([S+](C)[O-])cc4n(C)c3c2=O)c1 (configuration not stated)
pEC50 (Pyruvate kinase PKM [8]): 7.14

Cc1ccc(NS(=O)(=O)c2cc3c(cc2NCCO)NC(=O)CC3)cc1C
Emax (Pyruvate kinase PKM [1]): 132%

COc1ccc(NS(=O)(=O)c2ccc3c(c2)CCC(=O)N3)cc1
Emax (Pyruvate kinase PKM [2]): 85%

Cc1ccc(NS(=O)(=O)c2ccc3c(c2)CC(=O)N3)cc1C
Emax (Pyruvate kinase PKM [1]): 57%

Cc1ccc(NS(=O)(=O)c2cc(N[C@@H](C)CO)cc3c2NC(=O)CC3)cc1Cl
Activity (Pyruvate kinase PKM [8]): inactive

CCN(CC)c1cc2c(cc1S(=O)(=O)Nc1ccc(C)c(C)c1)CCC(=O)N2
Emax (Pyruvate kinase PKM [1]): 106%

Cc1ccc(NS(=O)(=O)c2ccc3c(c2)NC(=O)CO3)cc1C
Emax (Pyruvate kinase PKM [1]): 81%

O=C1CCc2cc(S(=O)(=O)Nc3cccc(C(F)(F)F)c3)ccc2N1
Emax (Pyruvate kinase PKM [2]): 109%

O=C1CCc2cc(S(=O)(=O)Nc3ccc4c(c3)OCCO4)ccc2N1
Emax (Pyruvate kinase PKM [2]): 100%

O=C1CCc2cc(S(=O)(=O)Nc3ccc4ccccc4c3)ccc2N1
Emax (Pyruvate kinase PKM [2]): 121%

Cc1ccc(NS(=O)(=O)c2cc3c(cc2NC(C)CO)NC(=O)CC3)cc1C (racemic)
Kinetic_solubility [9]: > 120 µM | pEC50 (Pyruvate kinase PKM [8]): 6.64 | Emax (Pyruvate kinase PKM [1]): 124%

O=C1CCc2cc(S(=O)(=O)Nc3cccc(Cl)c3)ccc2N1
Emax (Pyruvate kinase PKM [2]): 104% | pEC50 (Pyruvate kinase PKM [8]): 6.39

Cc1cc(NS(=O)(=O)c2cc3c(cc2F)NC(=O)CC3)ccc1Cl
Emax (Pyruvate kinase PKM [1]): 93%

O=C1CCc2cc(S(=O)(=O)Nc3ccc(Cl)c(Cl)c3)ccc2N1
Emax (Pyruvate kinase PKM [2]): 95%

CC(=O)Nc1ccc(S(=O)(=O)Nc2ccc(C)c(C)c2)cc1
Emax (Pyruvate kinase PKM [1]): < 40%

Cc1ccc(NS(=O)(=O)c2ccc3c(c2)CCCC(=O)N3)cc1C
Emax (Pyruvate kinase PKM [1]): 88%

Cc1ccc(NS(=O)(=O)c2ccc3c(c2)CCC(=O)N3)cc1F
Emax (Pyruvate kinase PKM [2]): 138%

Cc1ccc(NS(=O)(=O)c2ccc3ccccc3c2)cc1C
Emax (Pyruvate kinase PKM [1]): 69%

Cc1ccc(NS(=O)(=O)c2ccc3[nH]c(=O)[nH]c3c2)cc1C
Emax (Pyruvate kinase PKM [1]): inactive

Cc1cc(NS(=O)(=O)c2ccc3c(c2)CCC(=O)N3)ccc1F
Emax (Pyruvate kinase PKM [2]): 128%
